High-throughput results as filed in PubChem.
sEH inh: soluble epoxide hydrolase (human) inhibition. inhibition, % at 2 µM. AID 707. P34913. hit rate 0.34% among 91,000. recombinant human sEH enzymatic activity assay; in the data active = inhibition above about 80%
ERa coact pot: ER-alpha (human) coactivator binding potentiation. hit rate 1.3% among 86,000. AID 639. TR-FRET ERalpha-LBD/SRC-Cy5 coactivator binding, 2 h; 100 = basal binding, no effect. P03372. coactivator binding (% of control), % at 25.6 µM; in the data active = activity above about 200%;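 also: binding measured in presence of low estradiol as agonist stimulus; 0% = peptide alone without receptor and 100% = receptor with peptide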
ERb coact inh: blocks coactivator binding to human estrogen receptor beta; Q92731; TR-FRET ER-beta LBD / SRC1-Cy5 peptide binding; receptor agonist-loaded with 1 µM estradiol; inhibition, % at 25.6 µM; hit rate 1.3% among 86,000;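 active = compounds whose percent inhibition of the receptor-coactivator binding signal exceeds about 50% in the single-dose screen, limit read from the data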;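 also: 0% = receptor plus peptide wells without compound and 100% = peptide-only wells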
HIV Rev-RRE inh: inhibitors of HIV-1 Rev-RRE RNA interaction; P05866; Rev peptide-RRE RNA binding, FRET; inhibition, % at 8 µM; hit rate 0.79% among 97,000; AID 704;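 active = inhibition above the screen-wide mean plus 3 SD, cut at about 35% in these data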;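 also: 0% = median DMSO wells and 100% = median Neomycin B control wells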
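System: Cy5-labelled duplex RRE RNA binding fluorescein-labelled HIV Rev peptide; Signal: fluorescein-to-Cy5 FRET, 480 nm excitation; Also added: labelled Rev peptide; Compound: one concentration, 8 µM nominal; Buffer or medium: HEPES pH 7.5 salt buffer with EDTA; Read-out: % inhibition of FRET ratio versus controls; Schedule: 5 min preincubation and 15 min binding, 25 °C.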
sEH act: increases human soluble epoxide hydrolase activity; P34913; purified human sEH enzymatic activity, activator screen; activation, % at 2 µM; hit rate 0.04% among 91,000; in the data active = activation above about 37%
ERa SRC1 inh: ER-alpha (human) coactivator binding inhibition. P03372. TR-FRET ER-alpha LBD / SRC-1 peptide, estradiol-bound. inhibition, % at 25.6 µM. hit rate 1.7% among 86,000; in the data active = inhibition above about 50%;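 also: 0% = receptor plus peptide control and 100% = peptide only without receptor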
* hit, by the source's call; · = no result given; [ ] = another dose, or the depositor's remark. An excerpt weighted towards active compounds, which were near 3.5% of everything screened.

SMILES	sEH inh	ERa coact pot	ERb coact inh	HIV Rev-RRE inh	sEH act	ERa SRC1 inh
O=C(Cn1cnc2c(oc3ccccc32)c1=O)c1ccccc1	-4	266*[fluorescence artefact?]	-8	0	6	-4
COc1ccccc1CNS(=O)(=O)c1ccc2[nH]cc(C(=O)O)c(=O)c2c1	-1	79	22	1	1	24
O=C1CN(C(=O)CN2CCOCC2)C(c2ccccc2)c2cc(Br)ccc2N1 (configuration not stated)	-4	96	38	8	6	7
COc1ccc(C2=NO[C@@H]3C(=O)N(c4c(C)cccc4C)C(=O)[C@H]23)cc1OC	-14	103	-7	7	15	3
COC(=O)Cc1cc(=O)n2[nH]c(SC)nc2n1	-1	107	-1	10	0	-10
CC(C)n1c(=S)[nH]c2ccccc21	-19	·	·	-1	20	·
Cc1nc(OCC(=O)c2ccc(Cl)cc2)c(C#N)c2c1COC(C)(C)C2	-32	773*[fluorescence artefact?]	-9	3	28	2
CC(NC(=O)NC12CC3CC(CC(C3)C1)C2)C1CCCO1 (configuration not stated)	90*	108	0	1	-90	1
Cc1ccc2cc(C#N)c(N3CCCN(C(=O)C4CCCO4)CC3)nc2c1 (configuration not stated)	-12	92	8	12	13	-2
O=C(NCc1ccco1)C12CN(Cc3ccccc3)CC1C(c1cccc([N+](=O)[O-])c1)=NO2 (configuration not stated)	-12	·	·	2	13	·
O=C(c1ccco1)[C@@H]1[C@@H]2C(=O)N(c3ccc(F)cc3)C(=O)[C@@H]2C2c3ccccc3C=CN21 (some centres not stated)	11	80	36	42*	-12	55*[fluorescence artefact?]
CCN1CCN(Cc2c(O)c(Cl)cc3c(C)cc(=O)oc23)CC1	1	42	63*	11	-1	48
CNc1cccccc1=S	-18	11	-7	-15	17	96*[fluorescence artefact?]
CSc1nc(C)cc(SCC(=O)Nc2ccccc2)n1	-7	95	-14	4	7	-1
COc1cc(-c2nc(-c3cccc(C(F)(F)F)c3)no2)cc(OC)c1OC	4	120	-2	11	-4	1
CCCOc1ccc(-c2nnn(CC(=O)c3ccc4c(c3)OCCO4)n2)cc1	-18	141	-7	13	17	-10
CCOC(=O)N1CCN(c2cc(=O)n(-c3ccc(OCC)cc3)c(=O)[nH]2)CC1	3	114	-5	7	-6	-7
O=c1[nH]c2cc3c(cc2cc1C(c1nnnn1C1CCCC1)N1CCCc2ccccc21)OCCO3 (configuration not stated)	·	114	2	·	·	6
CCN(CC)S(=O)(=O)N1CCC(C(=O)NCCN2CCOCC2)CC1	1	104	-1	4	0	-4
O=C(NC1CCCC1)c1ccc2nc(-c3ccco3)c(-c3ccco3)nc2c1	-7	11	93*[fluorescence artefact?]	2	8	94*[fluorescence artefact?]
CCNC(=O)NC(=O)CSc1cccc(C(F)(F)F)c1	·	110	6	·	·	0
Cc1ccccc1CSCC(=O)NC(=O)NCc1ccco1	·	82	40	·	·	55*
CCCn1c(SCC(=O)Nc2sc(C)c(C)c2C(=O)OC)nc2c1c(=O)n(C)c(=O)n2C	·	246*	47	·	·	51*
O=P(O)(CN1CCCCCC1)CN1CCCCCC1	-8	·	·	8	10	·
CCN(CC)C(=O)CSc1nc2sc3c(c2c(=O)n1-c1ccc(C)cc1)CC(C)(C)SC3	4	246*	-15	-1	-1	-17
SMILES	sEH inh	ERa coact pot	ERb coact inh	HIV Rev-RRE inh	sEH act	ERa SRC1 inh
N#Cc1cccc(NC(=O)CSc2ccc3c4c(cccc24)C(=O)c2ccccc2-3)c1	-4	·	·	115*[fluorescence artefact?]	6	·
C/C(N)=C(/C#N)C(=O)CSc1nnc(-c2ccc3c(c2)OCO3)o1	-11	·	·	-1	8	·
CC(C)CN(C(=O)COC(=O)c1cc2c(s1)CCC2)C1CCS(=O)(=O)C1 (configuration not stated)	·	23	75*	-1	·	80*
Cc1cc(=O)[nH]c(SCC(=O)Nc2ccc(Br)cc2)c1C#N	-1	103	1	2	-2	-3
Cc1ccc(-n2c(C)cc(C3N=C(N)Nc4nc5ccccc5n43)c2C)c(C)c1 (configuration not stated)	·	53	26	2	·	53*[fluorescence artefact?]
O=C(Cc1cccs1)Nc1nnc(Cc2ccccc2)s1	10	36	91*	-4	-6	96*[fluorescence artefact?]
